Results taken from ChEMBL document CHEMBL4402565, “α-Ketoamides as Broad-Spectrum Inhibitors of Coronavirus and Enterovirus Replication: Structure-Based Design, Synthesis, and Activity Assessment” (J Med Chem, 2020).

Key:
[1] = Inhibition of SARS coronavirus M protease using Dabcyl-KTSAVLQ-SGFRKM-E(Edans)-NH2 as substrate incubated for 10 mins by fluorospectrometry; parameters: species or system Severe acute respiratory syndrome-related coronavirus
How it was run: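 FRET cleavage assay with 0.5 µM recombinant SARS-CoV Mpro (authentic termini) in 20 mM Tris-HCl, 100 mM NaCl, 1 mM EDTA, 1 mM DTT, pH 7.3. Enzyme was preincubated with inhibitor (0–100 µM) for 10 min at 37 °C, then 20 µM final substrate was added. Fluorescence was read at ex 360/em 460 nm. Triplicate, mean ± SD; IC50 from curve fitting.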

[2] = Inhibition of Enterovirus A71 protease 3C using DabcylKEALFQ-GPPQF-E(Edans)-NH2 as substrate incubated for 10 mins by fluorospectrometry
How it was run: (§1)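 FRET cleavage assay in 20 mM Tris-HCl, 100 mM NaCl, 1 mM EDTA, 1 mM DTT, pH 7.3. Final enzyme 2 μM for CVB3 3Cpro or 3 μM for EV-A71 3Cpro, preincubated with inhibitor (0–100 μM) for 10 min at 37 °C. Reaction started with 20 μM final Dabcyl-KEALFQ↓GPPQF-E(Edans)-NH₂. Edans dequenching read at ex 360/em 460 nm. Triplicate, mean ± SD.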

[3] = Inhibition of […] protease 3C using DabcylKEALFQ-GPPQF-E(Edans)-NH2 as substrate incubated for 10 mins by fluorospectrometry; parameters: species or system Coxsackievirus; how it was run: as §1
[4] = Inhibition of human coronavirus NL63 M protease using Dabcyl-KTSAVLQ-SGFRKM-E(Edans)-NH2 as substrate incubated for 10 mins by fluorospectrometry
How it was run: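 0.5 μM final HCoV-NL63 Mpro preincubated 10 min at 37 °C with inhibitor (0–100 μM) in pH 7.3 Tris buffer (100 mM NaCl, 1 mM EDTA, 1 mM DTT). Cleavage of 20 μM Dabcyl-KTSAVLQ↓SGFRKM-E(Edans)-NH₂ followed by fluorescence at 460 nm with 360 nm excitation. IC50 from triplicate measurements, mean ± SD.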

[5] = test system: SARS-CoV; experiment: Antiviral activity against SARS coronavirus infected in HuH7 cells expressing T7 RNA polymerase assessed as reduction in viral RNA replication incubated for 24 hrs by luciferase reporter gene assay; format: functional, organism-based; conditions: Severe acute respiratory syndrome-related coronavirus, Huh-7, 24 h
How it was run: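 SARS-CoV replicon (DNA-launched, Renilla luciferase reporter) was transfected into Huh-T7 cells at 80–90% confluency. Compound at 0, 1.25, 2.5, 5, 10, 20 or 40 µM in growth medium was added after transfection. At 24 h, cells were lysed and luciferase activity measured. Runs were in triplicate or quadruplicate, reported as mean ± SD.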

[6] = test system: rhinovirus B14; experiment: Antiviral activity against Human rhinovirus 14 infected in HeLa Rh cells assessed as reduction in virus-induced cytopathic effect incubated for 3 days by MTS assay; format: functional, organism-based; conditions: Rhinovirus B, 72 h
How it was run: (§2)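 CPE reduction assay. RD (EV-A71) or HeLa Rh (EV-D68, HRV) cells seeded 24 h earlier in medium with 2% FCS; HRV2/HRV14 medium contained 30 mM MgCl₂. Serial compound dilutions added with virus. At 3 days post infection, 5% MTS added for 1 h at 37 °C and OD498 read. EC50 taken as 50% protection versus controls by logarithmic interpolation; morphology also checked microscopically.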

[7] = test system: SARS-CoV; experiment: Antiviral activity against SARS coronavirus infected in Vero E6 cells assessed as reduction in virus-induced cytopathic effect incubated for 2 days by non-radioactive cell proliferation assay; format: functional, organism-based; conditions: Severe acute respiratory syndrome-related coronavirus, Vero C1008, 48 h
[8] = test system: Middle East respiratory syndrome-related coronavirus; experiment: Antiviral activity against Middle East respiratory syndrome coronavirus infected in HuH7 cells expressing T7 RNA polymerase assessed as reduction in virus-induced cytopathic effect incubated for 2 days by non-radioactive cell proliferation assay; format: functional, organism-based; conditions: Huh-7, 48 h
[9] = Antiviral activity against […] infected in HuH7 cells expressing T7 RNA polymerase assessed as reduction in viral RNA replication incubated for 24 hrs by luciferase reporter gene assay; format: functional, organism-based; conditions: B3, Huh-7, 24 h
How it was run: (§3)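 Huh-T7 cells (DMEM, 2 mM glutamine, penicillin/streptomycin, 10% FCS growth or 2% maintenance, G-418 400 μg·mL⁻¹) transfected with enteroviral replicon. Compound added in growth medium at 40 μM for screening or 0, 1.25, 2.5, 5, 10, 20, 40 μM for EC50. After 24 h, cells lysed and luciferase activity read. Triplicate or quadruplicate, mean ± SD.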

[10] = Antiviral activity against […] infected in HuH7 cells expressing T7 RNA polymerase assessed as reduction in virus-induced cytopathic effect incubated for 2 days by non-radioactive cell proliferation assay; format: functional, organism-based; conditions: B3, Huh-7, 48 h
[11] = test system: Enterovirus A71; experiment: Antiviral activity against Enterovirus A71 infected in HuH7 cells expressing T7 RNA polymerase assessed as reduction in viral RNA replication incubated for 24 hrs by luciferase reporter gene assay; format: functional, organism-based; conditions: Enterovirus A, Huh-7, 24 h; how it was run: as §3
[12] = test system: rhinovirus A2; experiment: Antiviral activity against Human rhinovirus 2 infected in HeLa Rh cells assessed as reduction in virus-induced cytopathic effect incubated for 3 days by MTS assay; format: functional, organism-based; conditions: Rhinovirus A, 72 h; how it was run: as §2
[13] = Cytotoxicity against human RD cells assessed as reduction in cell viability incubated for 3 days by MTS assay; format: cell-based
[14] = Cytotoxicity against human HeLa Rh cells assessed as reduction in cell viability incubated for 3 days by MTS assay; format: cell-based
[15] = test system: Middle East respiratory syndrome-related coronavirus; experiment: Antiviral activity against Middle East respiratory syndrome coronavirus infected in Vero cells assessed as reduction in virus-induced cytopathic effect incubated for 3 days by non-radioactive cell proliferation assay; format: functional, organism-based; conditions: 72 h
[16] = Cytotoxicity against human HuH7 cells expressing T7 RNA polymerase assessed as reduction in cell viability incubated for 2 days by non-radioactive cell proliferation assay; format: cell-based, Huh-7
[17] = test system: Human coronavirus 229E; experiment: Antiviral activity against Human coronavirus 229E infected in HuH7 cells expressing T7 RNA polymerase assessed as reduction in virus-induced cytopathic effect incubated for 48 hrs by Alamar blue based assay; format: functional, organism-based; conditions: Huh-7, 48 h
[18] = test system: Enterovirus A71; experiment: Antiviral activity against Enterovirus A71 infected in RD cells assessed as reduction in virus-induced cytopathic effect incubated for 3 days by MTS assay; format: functional, organism-based; conditions: Enterovirus A, 72 h; how it was run: as §2
[19] = Therapeutic index, ratio of CC50 for human HeLa Rh cells to EC50 for Enterovirus D68 infected in human HeLa Rh cells; format: toxicity, cell-based; conditions: read-out: Ratio CC50/EC50
[20] = test system: enterovirus D68; experiment: Antiviral activity against Enterovirus D68 infected in HeLa Rh cells assessed as reduction in virus-induced cytopathic effect incubated for 3 days by MTS assay; format: functional, organism-based; conditions: Enterovirus D, 72 h; how it was run: as §2
[21] = Therapeutic index, ratio of CC50 for human HeLa Rh cells to EC50 for Human rhinovirus 2 infected in human HeLa Rh cells; format: toxicity, cell-based; conditions: read-out: Ratio CC50/EC50
[22] = Therapeutic index, ratio of CC50 for human HeLa Rh cells to EC50 for Human rhinovirus 14 infected in human HeLa Rh cells; format: toxicity, cell-based; conditions: read-out: Ratio CC50/EC50

Compound | IC50 [1] [µM] | IC50 [2] [µM] | IC50 [3] [µM] | IC50 [4] [µM] | EC50 [5] [µM] | EC50 [6] [µM] | EC50 [7] [µM] | EC50 [8] [µM] | EC50 [9] [µM] | EC50 [10] [µM] | EC50 [11] [µM] | EC50 [12] [µM] | CC50 at 72 h [13] [µM] | CC50 at 72 h [14] [µM] | EC50 [15] [µM] | CC50 at 48 h [16] [µM] | EC50 [17] [µM] | EC50 [18] [µM] | other results
O=C(/C=C/c1ccccc1)N[C@H](C(=O)N[C@@H](C[C@@H]1CCNC1=O)C(=O)C(=O)NCc1ccccc1)C1CC1 | 6.27 | > 30 | 15.4 | 11.5 |  |  |  |  |  |  |  |  |  |  |  |  |  |  | 
O=C(/C=C/c1ccccc1)N[C@@H](CC1CCCC1)C(=O)N[C@@H](C[C@@H]1CCNC1=O)C(=O)C(=O)NCc1ccccc1 | 1.27 | 4.73 | 1.93 | 5.41 | 3.6 | 0.42 | 4.9 | 0.007 | 5.1 | 8.1 | 8.9 | 0.51 | 30.8 | 33.2 | 11.1 | 47.5 | 2.5 | 4.2 | 
CC(C)(C)OC(=O)N[C@@H](C[C@@H]1CCNC1=O)C(=O)C(=O)NCc1ccccc1 |  | > 50 | > 50 | > 50 | > 40 |  |  |  | > 10 |  | > 10 |  |  |  |  |  |  |  | 
O=C(/C=C/c1ccccc1)N[C@@H](CC1CCCCC1)C(=O)N[C@@H](C[C@@H]1CCNC1=O)C(=O)C(=O)NCc1ccccc1 | 0.71 | 1.69 | 0.95 | 12.3 | 1.4 | 0.7 | 2.1 | 0.0004 | 2.35 | 2.77 | 6.95 | 0.64 | 17.3 | 10.9 | 5 | 43 | 1.8 | 3.7 | selectivity ratio [19]: > 15; EC50 [20]: 0.48 µM; selectivity ratio [21]: > 15; selectivity ratio [22]: > 15
O=C(/C=C/c1ccccc1)N[C@@H](CC1CC1)C(=O)N[C@@H](C[C@@H]1CCNC1=O)C(=O)C(=O)NCc1ccccc1 | 0.24 | 18.5 | 4.25 | 1.37 | 1.9 | 5.5 | 18.4 | 0.08 | 18 | 10.4 | > 20 | 3.8 | 106 | 103 | 10.9 | > 189 | 1.3 | 46 | 
CCCC[C@H](NC(=O)/C=C/c1ccccc1)C(=O)N[C@@H](C[C@@H]1CCNC1=O)C(=O)C(=O)NCc1ccccc1 | 8.5 | 3.24 | 5.2 | > 50 |  |  |  |  |  |  | > 20 |  |  |  |  |  |  |  | 
C#CC[C@H](NC(=O)/C=C/c1ccccc1)C(=O)N[C@@H](C[C@@H]1CCNC1=O)C(=O)C(=O)NCc1ccccc1 | 10.7 | 8.5 | 8.93 | 17.4 | > 20 |  |  |  |  |  |  |  |  |  |  |  |  |  | 
O=C(/C=C/c1ccccc1)N[C@@H](CC1CCC1)C(=O)N[C@@H](C[C@@H]1CCNC1=O)C(=O)C(=O)NCc1ccccc1 | 1.44 | 10.8 | 4.78 | 3.43 | 6.7 | 4.2 | 7 | 0.02 | 4.3 | 10.4 | 20 | 3.7 | 100 | 65 | 9.8 | 124 |  | 41 | selectivity ratio [19]: > 15; selectivity ratio [21]: > 15; selectivity ratio [22]: > 15
O=C(/C=C/c1ccccc1)N[C@@H](Cc1ccc(F)cc1)C(=O)N[C@@H](C[C@@H]1CCNC1=O)C(=O)C(=O)NCc1ccccc1 |  | 2.32 | 8.69 | > 50 |  |  |  |  |  |  | > 20 |  |  |  |  |  |  |  | 
CC(C)C[C@H](NC(=O)/C=C/c1ccccc1)C(=O)N[C@@H](C[C@@H]1CCNC1=O)C(=O)C(=O)NCc1ccccc1 | 0.33 | 13.8 | 3.82 | 1.08 | 7.2 | 13.4 | 14.2 | 0.0046 | > 10 | 24 | > 10 | 8.9 | 115 | 103 | 9.2 | > 188 | 0.6 | 72 | EC50 [20]: 4.44 µM
